Screening results deposited in PubChem BioAssay by several laboratories.
An excerpt weighted towards active compounds, which were near 2.2% of everything screened.
HNF4A DNA FP = change in binding of human HNF4 alpha to DNA | P41235 | HNF4a-FITC DNA binding, fluorescence polarization, 1 h | activity change, % at 10 µM | hit rate 0.3% among 360,000; in the data active = activity change above about 30%, passing the limit was not always enough
Exocytosis inh = lytic granule exocytosis inhibition. TALL-104 LAMP-1 surface exposure, flow cytometry; cells stimulated with thapsigargin and PMA. inhibition, % at 10 µM. hit rate 0.66% among 360,000. AID 651702;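 active = inhibition above about 55%, limit read from the data; inconclusive = no clear call, values can overlap the other calls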
CSN inh = blocks human CSN-mediated cullin deneddylation; inhibition, % at 12.5 µM; hit rate 0.38% among 360,000; AID 651999; Q92905; Purified CSN, SCF-Nedd8-OG deneddylation, fluorescence polarization;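 active = pattern-corrected inhibition above about 35%, with an unprinted fluorescence ratio check between 0.5 and 1.5, limit read from the data, passing the limit was not always enough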;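 note: 0% = enzyme with substrate and 100% = substrate without enzyme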
Target sequence (Q92905 whole entry, looked up, one chain of several): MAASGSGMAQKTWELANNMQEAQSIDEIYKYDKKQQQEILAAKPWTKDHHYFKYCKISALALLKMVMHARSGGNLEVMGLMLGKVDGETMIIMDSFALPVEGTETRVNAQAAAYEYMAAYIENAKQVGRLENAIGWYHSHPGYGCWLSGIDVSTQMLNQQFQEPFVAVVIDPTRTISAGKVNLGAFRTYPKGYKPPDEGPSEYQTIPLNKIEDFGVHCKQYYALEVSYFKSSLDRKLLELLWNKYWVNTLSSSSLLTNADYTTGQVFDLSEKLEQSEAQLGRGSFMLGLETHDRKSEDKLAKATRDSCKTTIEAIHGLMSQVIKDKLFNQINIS
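Material: purified human Csn5 enzyme expressed in HEK293T cells / Medium: Tris buffer pH 7.5, NaCl, DTT, Tween-20, trehalose, ovalbumin / Compound dosing: 12.5 µM single point / Schedule: 90 min incubation of compound, enzyme and substrate at room temperature / Signal: fluorescence polarization of the substrate / Control set: no-enzyme wells high, enzyme-with-substrate wells low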
Myeloid diff MLP = promotes myeloid progenitor differentiation; hit rate 1% among 360,000; ER-HoxA9 myeloid progenitors, lysozyme-GFP differentiation, flow cytometry; calls only at 10 µM;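 active = normalized GFP-positive differentiation at or above the plate's own cutoff, the solvent-only control mean plus 3 SD; inconclusive = no clear call, values can overlap the other calls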;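 note: cells exposed to compound for four days before flow analysis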
Starred values were filed as active, the others as inactive; i = inactive; ? = inconclusive; . = no result given; + = active, no number; ! = a repeat was not active.

SMILES	HNF4A DNA FP	Exocytosis inh	CSN inh	Myeloid diff MLP
O=S1(=O)N[C@H](Cc2ccccc2)COc2cc(N3CCC[C@@H]3CO)ccc21	0	-3	-1	i
CC(C)(C)n1nnnc1C(C1CC1)N1CCN(C/C=C/c2ccccc2)CC1 (centres undefined)	2	-6	51*	i
CCOC(=O)c1oc2ccc(S(=O)(=O)n3nc(-c4ccccc4)cc3N)cc2c1C	4	-2	0	+
CC1(C)CC(=O)C(=Cc2cn(-c3ccccc3)nc2-c2ccccc2)C(=O)C1	4	56*	2	i
Cc1ccccc1-n1c(SCC(=O)c2c(N)n(C)c(=O)n(C)c2=O)nc2sc3c(c2c1=O)CCCC3	7	4	-14	+
COc1cccc(C2c3cc4c(cc3OC(N3CCOCC3)C2C)OCO4)c1O (centres undefined)	0	1	2	+
O=C(c1cccc(OC2CCN(Cc3cccc(OCCO)c3)CC2)c1)N1CCCC1	-2	-2	2	+
O=C(CNC(=O)[C@@H]1Cc2ccccc2CN1)Nc1ccc2c(c1)OCO2	-2	4	2	+
CN(CCc1ccccc1)C(=O)c1ccc(NC(=O)Cc2ccc([N+](=O)[O-])cc2)cc1	3	11	-4	i
Nc1nc(NCC(=O)O)nc(NC2CCCCC2)c1[N+](=O)[O-]	46*	4	1	i
CC1=N/C(=C\c2ccc(OC(C)C)cc2)C(=O)N1c1ccc(C(=O)O)cc1	16	-10	0	+
CN(CC(=O)Nc1ccc(Cl)cc1F)C1CCS(=O)(=O)C1 (centres undefined)	-1	0	-2	i
COC(=O)c1ccc(NC(=S)NC(=O)C2CCC2)cc1	4	6	2	i
O=C(N1CCCCC1)C1(c2ccccc2)CCCCC1	-1	-1	37*	i
O=C(O)CC(NC(=O)CCc1ccccc1)c1ccc(Cl)cc1 (centres undefined)	1	-19	-2	.
Cc1ccc(S(=O)(=O)N2CCN(CC(=O)Nc3ccc(N4CCOCC4)cc3)CC2)cc1C	-2	1	-1	i
C[C@H](CO)N1C[C@H](C)[C@@H](CN(C)S(=O)(=O)c2ccc(F)cc2)Oc2ccc(NC(=O)CCN3CCOCC3)cc2C1=O	2	-3	-3	i
O=C(N/N=C/c1ccc(N2CCOCC2)s1)c1ccc(O)cc1	1	14	11	i
Cc1ccc(CC(=O)O/N=C(\N)c2ccncc2)cc1	2	-7	-1	+
COc1ccc(C(=O)COC(=O)CCN2C(=O)C3C4C=CC(C5CC45)C3C2=O)cc1 (centres undefined)	0	-11	3	i
N=c1c(S(=O)(=O)c2ccccc2)cc2c(=O)n3ccccc3nc2n1C1CCCC1	12	49	8	+
CC1(C)OC(c2ccccc2)=C/C(=C/C=C2C(=O)c3ccccc3C2=O)O1	84*	0	29	i
O=C(Nc1cccc(-c2cn3ccccc3n2)c1)c1ccccc1	-4	-4	-6	i
CC(=O)Nc1ccc(SCCC2CCCCN2C)cc1 (centres undefined)	0	-4	2	i
CCN1c2ccccc2NC2C1C(C(C)=O)C(=O)N2c1ccc(Cl)cc1 (centres undefined)	45*	22	25	+
SMILES	HNF4A DNA FP	Exocytosis inh	CSN inh	Myeloid diff MLP
CCC(C)NC(=O)CSc1ccc(S(=O)(=O)N(C)C2CCCCC2)cn1 (centres undefined)	0	-2	1	i
COc1ccc(C)cc1S(=O)(=O)N(CC(=O)NCc1ccc(Cl)cc1)Cc1ccccc1	-1	5	2	+
CCCCn1c(NS(=O)(=O)c2ccccc2)c(S(=O)(=O)c2ccc(C)cc2)c2nc3ccccc3nc21	-1	-2	57*	i
COc1ccc(-c2cc(C(=O)Nc3c(C)n(C)n(-c4ccccc4)c3=O)c3ccccc3n2)c(OC)c1	6	8	-3	?
CC(=O)c1ccc(N2CCN(CC(=O)NC(=O)NCc3ccccc3)CC2)cc1	-3	7	-3	i
CCC1(C)Cc2ccccc2-c2nc3n(c(=O)c21)CCCCC3 (centres undefined)	-2	-4	-3	i
O/N=C/Cc1[nH]c2ccccc2c1-c1ccccc1	-2	1	3	i
O=C(NNC1=NCCC1)C1CC1	0	-4	-1	+
COc1ccccc1Cc1nnc(NC(=O)C2CCN(C(=O)c3ccco3)CC2)s1	0	0	3	i
CC(C)c1ccc(-n2nnnc2SCC(=O)NC2CC2)cc1	-6	1	-4	i
O=C(Nc1ccc(-c2nc3ccccc3[nH]2)cc1)c1ccc2c(c1)OCO2	25	13	15	i
Cc1ccc(S(=O)(=O)c2c(N)n(CCCO)c3nc4ccccc4nc23)cc1	1	-1	41*	i
COC1=C(C)C(=O)C2=C(C1=O)C1C3CC4=C(C(=O)C(OC)=C(C)C4=O)C(CNC(=O)C(C)=O)N3C(C#N)C(C2)N1C (centres undefined)	-2	74*	-2	.
C[C@@H]1CN([C@H](C)CO)C(=O)c2cc(NC(=O)Nc3ccc(C(F)(F)F)cc3)ccc2O[C@H]1CN(C)C(=O)Nc1ccc(F)cc1	0	3	-9	+
N=c1c2c(n(Cc3cccc(Cl)c3)c3c1CCC3)CCCC2	-3	-4	0	.
Cc1ccccc1OCc1nnc(SC(C)C(=O)O)n1-c1ccccc1 (centres undefined)	0	-6	-4	i
O=P(c1ccccc1)(c1ccccc1)C(O)c1ccccn1 (centres undefined)	2	11	2	i
COCCNc1nc2c(c(=O)n(Cc3cccc(Cl)c3)c(=O)n2C)n1C	1	29	0	+
CCN1CCN(C(=O)c2ccc(Cl)c(S(=O)(=O)N(C)c3ccccc3)c2)CC1	-1	1	0	i
COc1ccc(NS(=O)(=O)c2ccc3c(c2)oc(=O)n3C)c(OC)c1	2	3	-3	i
CC(=O)Oc1ccc2c(c1)Oc1cc(OC(C)=O)ccc1C21OC(=O)c2ccccc21	-94	6	-92	+
COc1ccc(NC(=O)c2cc([N+](=O)[O-])ccc2N2CCCC2)cc1	1	-2	-2	i
CC1CN(S(=O)(=O)c2cccc(C(=O)NCCC3=CCCCC3)c2)CC(C)O1 (centres undefined)	3	2	-3	i
CSC1=C(C#N)C(c2ccncc2)C(C(=O)Nc2ccccc2)=C(C)N1 (centres undefined)	-2	-2	93*	i
